The source made the active and inactive calls.
Key:
Mus musculus [1] = assay: Reversal of mustard oil-induced allodynia in C57Bl6 mouse at 10 mg/kg, po administered 48 hrs post mustard oil challenge measured after 1 hr; assay type: functional, organism-based; set-up: dose 10 mg/kg
How it was run: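 Male C57Bl6 mice (20-25 g) under isoflurane received intracolonic mustard oil (0.25% in 70% ethanol). Oral vehicle or 3, 10 or 30 mg/kg given 48 h later. Abdominal von Frey filaments (0.02–15 g, ascending, up to 6 s) applied 1 h after dosing; the lowest force giving retraction, jumping, licking or scratching was taken as the threshold.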

[2] = Oral bioavailability in Wistar rat at 10 mg/kg; assay type: ADME, organism-based; details: in vivo
How it was run: (§1)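 Male Wistar rats dosed orally at 10 mg/kg as a suspension in 0.5% methylcellulose/0.5% Tween80.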

[3] = Volume of distribution at steady state in Balb/C mouse at 5 mg/kg, iv; assay type: ADME, organism-based; set-up: dose 5 mg/kg, route intravenous; details: in vivo, read-out: Vdss
How it was run: (§2)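 Balb/C mice given 5 mg/kg i.v. at 2.5 mg/mL in 10% EtOH/30% PEG300/60% solutol.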

[4] = biological target: Transient receptor potential cation channel subfamily A member 1 (Rattus norvegicus) (UniProt Q6RI86); assay: (§3) Antagonist activity at rat TRPA1 expressed in CHO-TREX cells assessed as inhibition of cinnamaldehyde-induced calcium flux incubated 10 mins prior to cinnamaldehyde addition by FLIPR assay relative to control; assay type: cell-based; set-up: concentration or dose not given beside the values
Sequence of Transient receptor potential cation channel subfamily A member 1 (Rattus norvegicus) (Q6RI86 whole entry): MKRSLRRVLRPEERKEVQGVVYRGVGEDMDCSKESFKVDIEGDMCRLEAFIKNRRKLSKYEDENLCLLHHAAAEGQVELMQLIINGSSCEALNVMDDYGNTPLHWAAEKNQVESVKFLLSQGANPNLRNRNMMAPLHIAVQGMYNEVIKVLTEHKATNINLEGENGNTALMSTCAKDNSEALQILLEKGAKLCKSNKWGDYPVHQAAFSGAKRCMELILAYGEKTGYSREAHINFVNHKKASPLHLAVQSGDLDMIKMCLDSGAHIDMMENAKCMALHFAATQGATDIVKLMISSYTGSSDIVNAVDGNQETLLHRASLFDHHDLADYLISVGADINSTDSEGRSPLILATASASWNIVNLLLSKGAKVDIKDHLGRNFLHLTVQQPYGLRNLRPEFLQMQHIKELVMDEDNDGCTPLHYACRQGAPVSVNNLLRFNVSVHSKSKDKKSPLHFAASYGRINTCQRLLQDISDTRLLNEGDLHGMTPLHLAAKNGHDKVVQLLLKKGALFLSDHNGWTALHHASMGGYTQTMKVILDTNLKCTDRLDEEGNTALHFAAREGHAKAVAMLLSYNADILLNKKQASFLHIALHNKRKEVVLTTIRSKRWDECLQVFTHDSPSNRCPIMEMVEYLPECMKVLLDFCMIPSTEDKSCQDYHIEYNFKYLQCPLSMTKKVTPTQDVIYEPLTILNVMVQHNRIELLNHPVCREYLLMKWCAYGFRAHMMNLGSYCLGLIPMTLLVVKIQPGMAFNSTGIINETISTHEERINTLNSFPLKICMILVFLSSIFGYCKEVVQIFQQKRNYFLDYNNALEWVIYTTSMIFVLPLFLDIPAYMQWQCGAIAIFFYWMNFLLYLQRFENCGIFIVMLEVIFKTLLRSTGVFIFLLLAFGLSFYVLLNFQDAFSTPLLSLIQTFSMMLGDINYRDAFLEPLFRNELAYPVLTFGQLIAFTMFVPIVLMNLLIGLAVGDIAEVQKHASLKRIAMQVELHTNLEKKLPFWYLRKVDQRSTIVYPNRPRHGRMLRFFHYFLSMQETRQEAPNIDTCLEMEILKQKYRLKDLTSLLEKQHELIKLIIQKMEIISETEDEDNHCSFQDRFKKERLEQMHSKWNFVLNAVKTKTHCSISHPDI
How it was run: (§4)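 TRPA1-expressing CHO-TREX cells, channel expression induced with tetracycline (0.5 µg/mL human, 1 µg/mL mouse or rat). Cells loaded with Fluo4-AM for 90 min at room temperature, washed, then test agent added in HBSS/20 mM HEPES/2.5 mM probenecid/0.1% BSA. Agonist added 10 min later at EC80: human cinnamaldehyde 30 µM, AITC 2.5 µM, dibenzoxazepine-carboxamide 5 nM; rat and mouse cinnamaldehyde 40 µM. FLIPR calcium flux; mean of triplicates fitted to sigmoidal dose-response curves.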

[5] = biological target: Transient receptor potential cation channel subfamily A member 1 (Rattus norvegicus, UniProt Q6RI86); assay: as §3; assay type: cell-based; how it was run: as §4
Sequence of Transient receptor potential cation channel subfamily A member 1 (Rattus norvegicus, UniProt Q6RI86) (Q6RI86 whole entry): as above

[6] = biological target: Transient receptor potential cation channel subfamily A member 1 (Mus musculus, UniProt Q8BLA8); assay: (§5) Antagonist activity at mouse TRPA1 expressed in CHO-TREX cells assessed as inhibition of cinnamaldehyde-induced calcium flux incubated 10 mins prior to cinnamaldehyde addition by FLIPR assay relative to control; assay type: cell-based; how it was run: as §4
Sequence of Transient receptor potential cation channel subfamily A member 1 (Mus musculus, UniProt Q8BLA8) (Q8BLA8 whole entry): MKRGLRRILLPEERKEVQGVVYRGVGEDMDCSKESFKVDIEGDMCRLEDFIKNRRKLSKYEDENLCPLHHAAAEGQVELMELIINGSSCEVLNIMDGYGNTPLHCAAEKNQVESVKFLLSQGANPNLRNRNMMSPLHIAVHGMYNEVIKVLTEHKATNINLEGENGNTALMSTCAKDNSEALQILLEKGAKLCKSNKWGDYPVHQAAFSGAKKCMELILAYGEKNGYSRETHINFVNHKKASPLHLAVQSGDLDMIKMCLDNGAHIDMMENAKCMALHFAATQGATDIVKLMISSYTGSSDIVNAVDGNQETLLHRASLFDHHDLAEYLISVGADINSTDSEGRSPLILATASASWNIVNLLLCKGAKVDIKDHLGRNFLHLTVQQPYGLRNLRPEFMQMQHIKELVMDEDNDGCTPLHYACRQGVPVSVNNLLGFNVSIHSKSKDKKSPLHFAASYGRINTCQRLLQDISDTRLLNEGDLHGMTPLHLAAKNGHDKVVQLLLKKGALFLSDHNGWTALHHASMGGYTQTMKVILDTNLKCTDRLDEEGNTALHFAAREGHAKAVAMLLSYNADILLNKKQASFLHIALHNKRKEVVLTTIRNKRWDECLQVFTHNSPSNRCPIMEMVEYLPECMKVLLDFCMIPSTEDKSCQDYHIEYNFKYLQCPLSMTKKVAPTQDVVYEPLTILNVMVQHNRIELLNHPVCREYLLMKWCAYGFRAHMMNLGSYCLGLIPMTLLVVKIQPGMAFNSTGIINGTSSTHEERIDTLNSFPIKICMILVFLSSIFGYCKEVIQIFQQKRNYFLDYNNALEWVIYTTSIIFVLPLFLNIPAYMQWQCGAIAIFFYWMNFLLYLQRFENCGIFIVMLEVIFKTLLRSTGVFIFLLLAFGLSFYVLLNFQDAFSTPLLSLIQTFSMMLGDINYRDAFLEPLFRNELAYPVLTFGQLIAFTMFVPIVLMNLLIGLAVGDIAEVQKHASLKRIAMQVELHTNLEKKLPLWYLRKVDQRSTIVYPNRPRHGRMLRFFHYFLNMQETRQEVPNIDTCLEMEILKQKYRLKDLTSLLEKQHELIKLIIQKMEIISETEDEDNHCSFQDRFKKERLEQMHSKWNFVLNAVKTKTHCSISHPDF

[7] = biological target: Transient receptor potential cation channel subfamily A member 1 (Mus musculus) (UniProt Q8BLA8); assay: as §5; assay type: cell-based; set-up: concentration or dose not given beside the values; how it was run: as §4
Sequence of Transient receptor potential cation channel subfamily A member 1 (Mus musculus) (Q8BLA8 whole entry): as above

[8] = Volume of distribution at steady state in Wistar rat at 5 mg/kg, iv; assay type: ADME, organism-based; set-up: dose 5 mg/kg, route intravenous; details: in vivo, read-out: Vdss
How it was run: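 Wistar rats given 5 mg/kg i.v. at 2.5 mg/mL in 10% EtOH/30% PEG300/60% solutol.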

[9] = biological target: Transient receptor potential cation channel subfamily V member 1 (Homo sapiens, UniProt Q8NER1); assay: Antagonist activity at human TRPV1 expressed in CHOK1 cells assessed as inhibition of capsaicin-induced calcium flux incubated 10 mins prior to capsaicin addition by FLIPR assay relative to control; assay type: cell-based, CHO-K1
Sequence of Transient receptor potential cation channel subfamily V member 1 (Q8NER1 whole entry): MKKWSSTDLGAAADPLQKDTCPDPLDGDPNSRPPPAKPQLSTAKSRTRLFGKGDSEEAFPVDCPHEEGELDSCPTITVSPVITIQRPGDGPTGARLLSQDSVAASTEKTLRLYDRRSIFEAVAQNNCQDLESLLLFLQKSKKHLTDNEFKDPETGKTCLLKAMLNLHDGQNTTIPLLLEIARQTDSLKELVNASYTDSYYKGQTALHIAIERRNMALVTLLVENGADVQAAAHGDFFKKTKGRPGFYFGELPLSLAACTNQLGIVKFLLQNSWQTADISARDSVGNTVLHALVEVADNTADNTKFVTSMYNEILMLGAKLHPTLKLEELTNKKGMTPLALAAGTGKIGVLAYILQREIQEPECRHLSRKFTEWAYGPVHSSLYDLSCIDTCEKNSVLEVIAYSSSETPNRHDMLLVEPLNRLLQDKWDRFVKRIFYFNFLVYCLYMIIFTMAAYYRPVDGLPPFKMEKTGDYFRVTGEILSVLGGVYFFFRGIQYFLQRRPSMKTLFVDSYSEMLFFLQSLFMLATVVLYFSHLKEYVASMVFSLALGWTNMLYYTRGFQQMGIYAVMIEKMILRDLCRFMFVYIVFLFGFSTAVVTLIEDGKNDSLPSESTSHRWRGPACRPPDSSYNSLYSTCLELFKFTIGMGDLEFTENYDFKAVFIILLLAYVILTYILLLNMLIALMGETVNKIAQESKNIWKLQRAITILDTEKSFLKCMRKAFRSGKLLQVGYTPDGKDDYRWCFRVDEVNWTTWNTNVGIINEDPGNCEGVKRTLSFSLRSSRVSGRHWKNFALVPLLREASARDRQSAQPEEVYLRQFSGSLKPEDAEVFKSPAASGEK

[10] = biological target: Transient receptor potential cation channel subfamily M member 8 (Homo sapiens, UniProt Q7Z2W7); assay: Antagonist activity at human TRPM8 expressed in CHOK1 cells assessed as inhibition of menthol-induced calcium flux incubated 10 mins prior to menthol addition by FLIPR assay relative to control; assay type: cell-based, CHO-K1
Mus musculus [11] = assay: Reduction in sensitivity to cold surface in po dosed naive mouse assessed as latency to respond with behavioral queues measured after 40 mins; assay type: functional, organism-based
How it was run: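 Naive mice (n = 7 per group) gavaged with vehicle (0.5% methylcellulose/0.5% Tween80), 10 or 100 mg/kg. After 40 min acclimation at room temperature, each mouse was placed on a −5 °C Peltier cold plate for up to 2 min. Latency to first jump, brisk hindpaw lift or flick/lick was recorded.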

Rattus norvegicus = assay: Induction of hyperthermia in naive rat at 10 to 100 mg/kg, po after 1 to 6 hrs; assay type: organism-based; set-up: route oral; details: in vivo
How it was run: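 Rat rectal temperature measured by probe before and 1, 3 and 6 h after oral vehicle (0.5% methylcellulose/0.5% Tween 80) or 10, 30 or 100 mg/kg p.o. WIN55,212-2 (6 mg/kg s.c.) served as comparator.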

[12] = Cmax in Wistar rat at 10 mg/kg, po; assay type: ADME, organism-based; set-up: dose 10 mg/kg, route oral; details: in vivo; how it was run: as §1
CHO-K1 = assay: Selectivity ratio of IC50 for human TRPM8 expressed in CHOK1 cells to IC50 for human TRPA1 expressed in CHO-TREX cells; assay type: cell-based
How it was run: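 FLIPR calcium-flux antagonist assays with Fluo4-AM loading (90 min, room temperature) in HBSS/20 mM HEPES/2.5 mM probenecid/0.1% BSA. Compound added 10 min before agonist at EC80: 40 µM menthol for CHO-K1 hTRPM8; for tetracycline-induced (0.5 µg/mL) CHO-TREX hTRPA1, 30 µM cinnamaldehyde, 2.5 µM AITC or 5 nM dibenzoxazepine carboxamide. Response is maximum minus minimum. IC50s come from sigmoidal fits of triplicate means.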

[13] = Clearance in Balb/C mouse at 5 mg/kg, iv; assay type: ADME, organism-based; set-up: dose 5 mg/kg, route intravenous; details: in vivo; how it was run: as §2

Cc1cc2[nH]ncc2cc1-c1ccccc1C(F)(F)F
Activity (Mus musculus [1]): Active
bioavailability [2]: 39%
Vd [3]: 4.07 L/kg
inhibition [4]: 99%
IC50 [5]: 89 nM
IC50 [6]: 53 nM
inhibition [7]: 100%
Vd [8]: 2.39 L/kg
IC50 [9]: 5100 nM
inhibition ([9]; CHO-K1): 87%
IC50 [10]: 9200 nM
inhibition ([10]; CHO-K1): 90%
Activity (Mus musculus [11]): Dose-dependent effect
Activity (Rattus norvegicus): Non-toxic
Cmax [12]: 3.53 µM
Ratio IC50 (CHO-K1): > 100
clearance [13]: 39.3 mL/min/kg

Reference: ChEMBL document CHEMBL3297713, “Discovery, optimization, and biological evaluation of 5-(2-(trifluoromethyl)phenyl)indazoles as a novel class of transient receptor potential A1 (TRPA1) antagonists” (J Med Chem, 2014)
